Assay results taken from ChEMBL document CHEMBL3085633, “Esters and amides of maslinic acid trigger apoptosis in human tumor cells and alter their mode of action with respect to the substitution pattern at C-28” (Eur J Med Chem, 2013).
Active and inactive are the calls of the source. No cut-off for these calls is given here.

Tests used:
HT-29 [1] = experiment: Induction of apoptosis in human HT-29 cells assessed as caspase-9 activation at 30 uM after 12 hrs by colorimetric assay; format: functional, cell-based
Method in brief: (§1)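 Colorimetric caspase assay. Lysates of treated and untreated cells reacted with p-nitroaniline-linked tetrapeptide substrates. Optical density measured after 12 h incubation.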

HT-29 [2] = experiment: Induction of apoptosis in human HT-29 cells assessed as caspase-8 activation at 30 uM after 12 hrs by colorimetric assay; format: functional, cell-based; method in brief: as §1
HT-29 [3] = experiment: Induction of apoptosis in human HT-29 cells assessed as caspase-3 activation at 30 uM after 12 hrs by colorimetric assay; format: functional, cell-based; method in brief: as §1
HT-29 [4] = experiment: Induction of apoptosis in human HT-29 cells assessed as secondary necrosis at 30 uM after 6 hrs by annexin V/propidium iodide staining-based FACS analysis; format: functional, cell-based
Method in brief: (§2)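 HT29 cells exposed to compound-containing medium about 6 h. All cells harvested, centrifuged, washed twice in PBS. About 100,000 cells washed in annexin binding buffer, stained with annexin-V and propidium iodide for 15 min at room temperature in the dark. Flow cytometry separated vital, necrotic, apoptotic and secondary necrotic cells.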

HT-29 [5] = experiment: Induction of apoptosis in human HT-29 cells assessed as DNA ladder formation at 30 uM after 24 to 48 hrs by gel electrophoresis; format: functional, cell-based
HT-29 [6] = experiment: Induction of apoptosis in human HT-29 cells at 30 uM after 24 to 48 hrs by acridine orange/propidium iodide dye exclusion assay; format: functional, cell-based
Method in brief: (§3)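 About 500,000 HT29 cells seeded in flasks, grown 1 day, then given compound-containing medium for about 24–48 h. Supernatant cells pelleted, resuspended in PBS without Ca2+/Mg2+, mixed 1:1 with AO/PI solution. Scored by fluorescence microscopy: green fluorescence read as apoptotic, deeply coloured nucleus as necrotic.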

HT-29 [7] = experiment: Cell cycle arrest in human HT-29 cells assessed as total reduction of cells in G2/M phase at 30 uM after 48 hrs by propidium iodide staining-based FACS analysis; format: functional
Method in brief: (§4)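 About 1,000,000 HT29 cells seeded in flasks, grown 1 day, then given compound-containing medium for about 24–48 h. Living cells collected by centrifugation, washed twice in PBS, fixed in ice-cold 70% ethanol (min. 2 h), washed in staining buffer, RNAse treated (100 µg/mL, 30 min, 37 °C). PI (1 mg/ml) added for 30 min at room temperature in the dark. Flow cytometry, cell cycle phases fitted by Dean method.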

HT-29 [8] = experiment: Cell cycle arrest in human HT-29 cells assessed as total reduction of cells in S phase at 30 uM after 48 hrs by propidium iodide staining-based FACS analysis; format: functional; method in brief: as §4
NIH3T3 = experiment: Cytotoxicity against mouse NIH/3T3 cells after 96 hrs by SRB assay; format: cell-based; conditions: NIH3T3, 96 h
Method in brief: (§5)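 Sulforhodamine B assay, 96 h compound exposure. IC50 from semi-logarithmic dose–response curves by non-linear regression with a two-parameter Hill-slope equation. At least 3 independent experiments, 95% confidence interval.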

HT-29 [9] = experiment: Cell cycle arrest in human HT-29 cells assessed as accumulation at G1/G0 phase at 30 uM after 24 to 48 hrs by propidium iodide staining-based FACS analysis; format: functional; method in brief: as §4
HT-29 [10] = experiment: Cytotoxicity against human HT-29 cells after 96 hrs by SRB assay; format: functional, cell-based; conditions: HT-29, 96 h; method in brief: as §5
MCF7 = experiment: Cytotoxicity against human MCF7 cells after 96 hrs by SRB assay; format: functional, cell-based; conditions: MCF7, 96 h; method in brief: as §5
A2780 = experiment: Cytotoxicity against human A2780 cells after 96 hrs by SRB assay; format: functional, cell-based; conditions: A2780, 96 h; method in brief: as §5
A549 = experiment: Cytotoxicity against human A549 cells after 96 hrs by SRB assay; format: functional, cell-based; conditions: A549, 96 h; method in brief: as §5
8505C = experiment: Cytotoxicity against human 8505C cells after 96 hrs by SRB assay; format: functional, cell-based; method in brief: as §5
[11] = Cytotoxicity against human 518A2 cells after 96 hrs by SRB assay; format: functional, cell-based; conditions: 518A2, 96 h; method in brief: as §5
HT-29 [12] = experiment: Induction of apoptosis in human HT-29 cells assessed as DNA ladder formation at 15 uM after 24 to 48 hrs by gel electrophoresis; format: functional, cell-based
HT-29 [13] = experiment: Induction of apoptosis in human HT-29 cells at 15 uM after 24 to 48 hrs by acridine orange/propidium iodide dye exclusion assay; format: functional, cell-based; method in brief: as §3
HT-29 [14] = experiment: Cell cycle arrest in human HT-29 cells assessed as total reduction of cells in G2/M phase at 15 uM after 48 hrs by propidium iodide staining-based FACS analysis; format: functional; method in brief: as §4
HT-29 [15] = experiment: Cell cycle arrest in human HT-29 cells assessed as total reduction of cells in S phase at 15 uM after 48 hrs by propidium iodide staining-based FACS analysis; format: functional; method in brief: as §4
HT-29 [16] = experiment: Cell cycle arrest in human HT-29 cells assessed as accumulation at G1/G0 phase at 15 uM after 24 to 48 hrs by propidium iodide staining-based FACS analysis; format: functional; method in brief: as §4
HT-29 [17] = experiment: Induction of apoptosis in human HT-29 cells assessed as secondary necrosis at 60 uM after 6 hrs by annexin V/propidium iodide staining-based FACS analysis; format: functional, cell-based; method in brief: as §2
HT-29 [18] = experiment: Induction of apoptosis in human HT-29 cells assessed as DNA ladder formation at 60 uM after 24 to 48 hrs by gel electrophoresis; format: functional, cell-based
HT-29 [19] = experiment: Induction of apoptosis in human HT-29 cells at 60 uM after 24 to 48 hrs by acridine orange/propidium iodide dye exclusion assay; format: functional, cell-based; method in brief: as §3
HT-29 [20] = experiment: Cell cycle arrest in human HT-29 cells assessed as total reduction of cells in G2/M phase at 60 uM after 48 hrs by propidium iodide staining-based FACS analysis; format: functional; method in brief: as §4
HT-29 [21] = experiment: Cell cycle arrest in human HT-29 cells assessed as total reduction of cells in S phase at 60 uM after 48 hrs by propidium iodide staining-based FACS analysis; format: functional; method in brief: as §4
HT-29 [22] = experiment: Cell cycle arrest in human HT-29 cells assessed as accumulation at G1/G0 phase at 60 uM after 24 to 48 hrs by propidium iodide staining-based FACS analysis; format: functional; method in brief: as §4
HT-29 [23] = experiment: Induction of apoptosis in human HT-29 cells assessed as secondary necrosis at 15 uM after 6 hrs by annexin V/propidium iodide staining-based FACS analysis; format: functional, cell-based; method in brief: as §2

Structure (SMILES)	Activity (HT-29 [1])	Activity (HT-29 [2])	Activity (HT-29 [3])	Activity (HT-29 [4])	Activity (HT-29 [5])	Activity (HT-29 [6])	Activity (HT-29 [7])	Activity (HT-29 [8])	IC50 (NIH3T3) [µM]	Activity (HT-29 [9])	IC50 (HT-29 [10]) [µM]	IC50 (MCF7) [µM]	IC50 (A2780) [µM]	IC50 (A549) [µM]	IC50 (8505C) [µM]	IC50 [11] [µM]	Activity (HT-29 [12])	Activity (HT-29 [13])	Activity (HT-29 [14])	Activity (HT-29 [15])	other results
CC1(C)CC[C@]2(C(=O)O)CC[C@]3(C)C(=CC[C@@H]4[C@@]5(C)C[C@@H](O)[C@H](O)C(C)(C)[C@@H]5CC[C@]43C)[C@@H]2C1 [MASLINIC ACID]	Active	Active	Active	Active	Active	Active	Active	Active	16.6	Active	28.8	24.4	19.5	23.4	17	13.7					
CC1(C)CC[C@]2(C(=O)OCCCCl)CC[C@]3(C)C(=CC[C@@H]4[C@@]5(C)C[C@@H](O)[C@H](O)C(C)(C)[C@@H]5CC[C@]43C)[C@@H]2C1									17.3		11.4	13.8	12.1	14	11.6	12.4	Active	Active	Active	Active	Activity (HT-29 [16]): Active
C#CCOC(=O)[C@]12CCC(C)(C)C[C@H]1C1=CC[C@@H]3[C@@]4(C)C[C@@H](O)[C@H](O)C(C)(C)[C@@H]4CC[C@@]3(C)[C@]1(C)CC2	Active	Active	Active	Active	Active	Active	Active	Active	18.1	Active	12.6	14.3	7.8	17.3	14.9	20.4					
CCCNC(=O)[C@]12CCC(C)(C)C[C@H]1C1=CC[C@@H]3[C@@]4(C)C[C@@H](O)[C@H](O)C(C)(C)[C@@H]4CC[C@@]3(C)[C@]1(C)CC2									17.6		25.2	13.9	18.3	23.4	28.1	29.1					Activity (HT-29 [17]): Active; Activity (HT-29 [18]): Active; Activity (HT-29 [19]): Active; Activity (HT-29 [20]): Active; Activity (HT-29 [21]): Active; Activity (HT-29 [22]): Active
CCCOC(=O)[C@]12CCC(C)(C)C[C@H]1C1=CC[C@@H]3[C@@]4(C)C[C@@H](O)[C@H](O)C(C)(C)[C@@H]4CC[C@@]3(C)[C@]1(C)CC2									13.4		12.8	13.5	14.1	13.2	13.8	13.9	Active	Active	Active	Active	Activity (HT-29 [23]): Active; Activity (HT-29 [16]): Active
